System: MS2 coat protein
Test: apparent Kd, MS2 coat protein; higher = weaker binding; RNA-MaP array; FMN 200 µM where present
Procedure, shortened: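 Binding was read on Illumina sequencing-chip clusters where stalled E. coli RNA polymerase had transcribed each design. A titration of SNAP-549-labelled MS2 coat protein began at 0.7 or 1.5 nM and doubled to 3 µM, once without ligand and once with constant ligand, in 100 mM Tris-HCl pH 7.5, 80 mM KCl, 4 mM MgCl2, BSA, DTT, yeast tRNA and Tween-20. The apparent Kd is the median of filtered per-cluster binding-curve fits, based on green signal normalised to red-channel RNA signal and control-cluster median Fmax.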

[1] = designed as: OFF switch for flavin mononucleotide, no ligand
[2] = ligand present: flavin mononucleotide, designed as: OFF switch for flavin mononucleotide
[3] = designed as: ON switch for flavin mononucleotide, no ligand
[4] = ligand present: flavin mononucleotide, designed as: ON switch for flavin mononucleotide

GCGUUGAACGAGAAGGCCAAUACAUGAGGAUCACCCAUGUUUAGAUGUUUUGGAGGAUAUCGUACGUAUUCAAUAUUGCAACGC
apparent Kd [1]: 10.9 nM
apparent Kd [2]: 9.94 nM

AACUCGUCAGGAUAUGCGCGCAGAUAAUACGCUUCGCAAUUGCAGAAGGGACAUGAGGAUCACCCAUGUAAAUA
apparent Kd [1]: 29.8 nM
apparent Kd [2]: 32 nM

AUCAGCUCGUCAGGAUAUACGUCACUGCGUGAGCAGUGUGGUAAGAUCACAUGAGGAUCACCCAUGUAGAAGGGACGAGCUGAU
apparent Kd [1]: 13.6 nM
apparent Kd [2]: 271 nM

ACUAGAUGAGGAUAUACACAUUUUAGUGUUCCUCUAGAUUAACAUGAGGAUCACCCAUGUAGAAGGCAUCAAUU
apparent Kd [1]: 56.5 nM
apparent Kd [2]: 183 nM

AAUAUGAGCUGGAAUAAAACCUGAACAUGAGGAUCACCCAUGUAGGAUAUCAGCACGAUAAGUGCUGAGAAGGACAACCAGCUC
apparent Kd [1]: 14 nM
apparent Kd [2]: 14.6 nM

UGUUUUCAUGUAGGAUAUGCUUGUCGUAGAUACGCAGAAGGACAUGAGGAUCACCCAUGUUAAAGCGACAGAGUAUAGAUUCUU
apparent Kd [1]: 16.3 nM
apparent Kd [2]: 22.3 nM

AAUUAAUUGUAGAAGGUACUUAAUUAUGUUAUGUAAGGAUAUACGUAAUUAUUACGACAUGUAUGACAUGAGGAUCACCCAUGU
apparent Kd [3]: 7.72 nM
apparent Kd [4]: 7.82 nM

CCCUCACAUGAGGAUCACCCAUGUCAGGAUAUUCGAACGGUGUGUUUUUGGCCAGUUGGAAGAAGGGACAUAAA
apparent Kd [1]: 29.7 nM
apparent Kd [2]: 117 nM

UGUAUUAAUGGAGGAUAUCGAUAUCAAACAUGAGGAUCACCCAUGUUGAGGAUCACCCAUGUCCAUGAGAAGGCUGGCGUACGU
apparent Kd [3]: 45.4 nM
apparent Kd [4]: 40.9 nM

CUCAGCUCGUCAGGAUAUACGUCACUGCUUCGGCAGUGUGGUAAGAUCACAUGAGGAUCACCCAUGUAGAAGGGACGAGCUGAU
apparent Kd [1]: 11.7 nM
apparent Kd [2]: 248 nM

GUUUCACAUGAGGAUCACCCAUGUGAGGAUAUAGAUUUGUUAGUGGUGAUUGGUGGAUUUAGAAGGCGCGUGAU
apparent Kd [1]: 81.3 nM
apparent Kd [2]: 66.2 nM

AAGUAGGGAGGAUAUACAUAGAUACAGAUUCAUGUAGAACUACAUGAGGAUCACCCAUGUAGAAGGCCCUAAUA
apparent Kd [1]: 31.6 nM
apparent Kd [2]: 193 nM

UGUCGGAGAAGAGGAUAUUACAUGAGGAUCACCCAUGUAUGAACCAAUAGCUGGAAACAGCAAUGUAAGAAGGCUGCUCCGACA
apparent Kd [1]: 5.32 nM
apparent Kd [2]: 23.1 nM

GAUACACAUGAGGAUCACCCAUGUGAGGAUAUGCGUACGUUGUCCGUAGGCGACGUGCGCAGAAGGCGCAAGGU
apparent Kd [1]: 83.2 nM
apparent Kd [2]: 95.3 nM

AGCAGGUGAGGAUAUCGAUUAAGAUUAACAUUAUUAUUAAACGAGAAGGCACAUGAGGAUCACCCAUGUAAGGA
apparent Kd [1]: 29.9 nM
apparent Kd [2]: 41.3 nM

GGUCCAUCAUGAGGAUAUGGCACCUUAUUGGUGCCAGAAGGCAUGUCUAUAGACAUGAGGAUCACCCAUGUAAUAAAAUGGACC
apparent Kd [3]: 571 nM
apparent Kd [4]: 61.5 nM

AUCAGCUCGUCAGGAUAUACGUCACUGCGUCAGCAGUGUAAUAAAAUAACAUGAGGAUCACCCAUGUAGAAGGGACGAGCUGAU
apparent Kd [1]: 6.36 nM
apparent Kd [2]: 6.75 nM

CAAGUGUCAGGAUAUACAUGAGGAUCACCCAUGUGUCUUUGUGAUCGUAGGGUGCACCGUAGAAGGGACACUCC
apparent Kd [1]: 70.4 nM
apparent Kd [2]: 127 nM

AGCUGUGGCCGAGGAUAUCUAAUAUCUCAAACCGAAAUAUAAUCGGACAUGAGGAUCACCCAUGUAGAGAAGGCGGUCUCAGCA
apparent Kd [1]: 31.1 nM
apparent Kd [2]: 85 nM

UUUAUGUCAGGAUAUACAUGAGGAUCACCCAUGUAUAUCUUAAAAUAUACAUGGGAAUGUAGAAGGGACCUCCU
apparent Kd [1]: 51 nM
apparent Kd [2]: 41 nM

AAAAAGCGAGGAUAUACAUGAGGAUCACCCAUGUCAAACGGUAAGACCGCAGGAAAAAGUAGAAGGCGCAAAAA
apparent Kd [1]: 61.5 nM
apparent Kd [2]: 98.5 nM

GUUGUGUAUGUAGGAUAUGCGAAGCAAAGCUUCGCAGAAGGACAUGAGGAUCACCCAUGUAUUGCGGUCUGCGUUCAGAUCGCU
apparent Kd [1]: 43.5 nM
apparent Kd [2]: 181 nM

CAUAACUUUGAUCUCUCCUACAUGAGGAUCACCCAUGUUGAGAGAAGGAGGCGGCGGAGUGCCGCCUAGGAUAUCUGAAGGGUC
apparent Kd [1]: 6.06 nM
apparent Kd [2]: 7.35 nM

UUGACGGCAGGAUAUACAUGAGGAUCACCCAUGUAAAUUUUUCGUUUAACUUGAAUGUGUAGAAGGGCCAAAUU
apparent Kd [1]: 19 nM
apparent Kd [2]: 20 nM

GUUAGACAUGAGGAUCACCCAUGUGAGGAUAUGAUGUGAAUAAAUAAUUAAUUAAGUAUCAGAAGGCACAUAUG
apparent Kd [1]: 129 nM
apparent Kd [2]: 149 nM

GUAGCAUAAUUAGGAUAUUCAGCGAAUAGAUUGACAUGAGGAUCACCCAUGUGGCGAAAGCCGAGGGAGAAGGGAUAAUGCUAC
apparent Kd [3]: 157 nM
apparent Kd [4]: 61.1 nM

AGAAACUACGAGAAGGACAUGAGAACCUUCAAUUACAUGAGGAUCACCCAUGUAGGAUAUCGUAGUUUCAGGAUCGUGAGAUCA
apparent Kd [1]: 12.7 nM
apparent Kd [2]: 86 nM

ACCAGUGCAUCAGGAUAUCCUCACAUGAGGAUCACCCAUGUAAUGAGCCGAGGAGAAGGGAUGUGAACUCCAGUUAUCGAUCGU
apparent Kd [3]: 101 nM
apparent Kd [4]: 14.1 nM

UCUGGGUCUGUGAGGAUAUUGGGUCUGAAAGGGCUCGAGAAGGCACAUGAGGAUCACCCAUGUAAGGGCUCGGG
apparent Kd [1]: 27.6 nM
apparent Kd [2]: 21.6 nM

UUGAUGUCAGGAUAUGCUUAAUAUAUUUUAUUAUAAUAUAUACAUGAGGAUCACCCAUGUAGAAGGGACAUUGU
apparent Kd [1]: 28.7 nM
apparent Kd [2]: 23.8 nM

UUUUUAUUUAUAGGAUAUGGAAACAUGAGGAUCACCCAUGUAUGAUAAGAUAAAUUAUGAUAUAGCCAGAAGGAUAUUAUUUUU
apparent Kd [3]: 28.5 nM
apparent Kd [4]: 35.9 nM

ACAGACCAACAGAAGGGUGAGGUGUUGUUCUUCACAGGAUAUGUUGGCAACAUGAGGAUCACCCAUGUUGGUUUUGAAGUACGU
apparent Kd [3]: 16.3 nM
apparent Kd [4]: 4.68 nM

CGCCUGCGUAGAAUUAGCAGCUGACAGGAUAUGACAUGAGGAUCACCCAUGUGAAUUAAGAAGAGUCAGAAGGGUCACGACGCG
apparent Kd [1]: 9.4 nM
apparent Kd [2]: 10.8 nM

CAUGGCACGUAGGAUAUCUCGCAGCCCGGCUGCAGAGAAGGACGUACAUGAGGAUCACCCAUGUAUGAUCCAAA
apparent Kd [1]: 24.5 nM
apparent Kd [2]: 49.2 nM

AGAGAAUAGGUAGGAUAUCUUAAUAGAAAGAAUAGAGAAGGACCACAUGAGGAUCACCCAUGUGAAGUCUUGAGACUACAUGGU
apparent Kd [1]: 18.1 nM
apparent Kd [2]: 22.9 nM

UCCUAACAUGAGGAUCACCCAUGUCAGGAUAUGAUACUAUGUACUUCGGUACAUAGUAUCAGAAGGGACAUCCU
apparent Kd [1]: 15.3 nM
apparent Kd [2]: 16.6 nM

UACAGACAUGAGGAUCACCCAUGUAAGGAUAUCGGUACCGAUGGUAUAAUCUACUCGGCGAGAAGGUACAGUGU
apparent Kd [1]: 23.1 nM
apparent Kd [2]: 26.7 nM

GUUAGACAUGAGGAUCACCCAUGUGAGGAUAUGAUGCGAUCGUGCUGACAUGAUCGCAUCAGAAGGCACAUAUG
apparent Kd [1]: 133 nM
apparent Kd [2]: 190 nM

ACAUGAGGAUCUCCCAUGUAAAAUUAGGAUAUAUAACUGCACAUGAGGAUCACCCAUGUUUUACCGUAGAAGGGAUAAAUAAUU
apparent Kd [3]: 1010 nM
apparent Kd [4]: 567 nM

ACGUCACAUGAGGAUCACCCAUGUCAGGCCGGACUAGGAUAUUAUCAUGCAGCGUGACCGUGAGAAGGAGUUGGAU
apparent Kd [3]: 104 nM
apparent Kd [4]: 82.2 nM

UUGGACGUCGUAGGAUAUGUAGGAGAUUCCUACAUGAGGAUCACCCAUGUUGACAUGGAAGAAGGACAGAAGGACGAUGUCCAU
apparent Kd [3]: 328 nM
apparent Kd [4]: 20.4 nM

UGAUCGAGAGAUCUUAGAUUCUGGUAGGAUAUAAAACAAUUGCGCUUUACAUGAGGAUCACCCAUGUAGAAGGACUAGAGUCUA
apparent Kd [1]: 6.72 nM
apparent Kd [2]: 5.96 nM

AUUAACUACAUAGGAUAUUGAUACAUGAGGAUCACCCAUGUCACGUAUUUAUAUUAAACAUUUGACAAGAAGGAUGUGGUUACA
apparent Kd [3]: 17.2 nM
apparent Kd [4]: 7.01 nM

GUGGUGCAUAUACGUGGAUGUACAUGAGGAUCACCCAUGUAAGAGGAUAUGCGGAUACUAGCUCAGCAGAAGGCUUACAAAUGC
apparent Kd [1]: 9.75 nM
apparent Kd [2]: 27.5 nM

CUUUUGUGAGGAUAUCAGUAGUUAAAUAAUAAAAUUACUACUGAGAAGGCACAUGAGGAUCACCCAUGUUCCUC
apparent Kd [1]: 36.4 nM
apparent Kd [2]: 201 nM

GGAAAGUAAGGAUAUGCGAACAAACAAACAAACAAAAGGGAACAUGAGGAUCACCCAUGUAGAAGGUGCAAACA
apparent Kd [1]: 46.3 nM
apparent Kd [2]: 35.9 nM

UGGUGGAAGCAGGAUAUGCUUGUUUUAUUGAUUGCAGAAGGGCUAACAUGAGGAUCACCCAUGUAAGAGGUGUU
apparent Kd [1]: 428 nM
apparent Kd [2]: 196 nM

ACUAAGAGAGGAUAUACUAACAAACCUCAAACAUACAUCAAACAUGAGGAUCACCCAUGUAGAAGGCUCAAACU
apparent Kd [1]: 30.5 nM
apparent Kd [2]: 31.6 nM

Reference: the EternaBench riboswitch data
